Results as given in ChEMBL document CHEMBL4304827, “Design, synthesis and evaluation of structurally diverse chrysin-chromene-spirooxindole hybrids as anticancer agents” (Bioorg Med Chem, 2019).
Active and inactive are the calls of the source. No cut-off for these calls is given here.

How the values were obtained:
[1] = system: A549; experiment: Induction of apoptosis in human A549 cells assessed as downregulation of MDM2 protein expression incubated for 24 hrs by Western blot analysis; type: functional, cell-based
How it was run: (§1)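 A549 cells were treated with various concentrations for 24 h and lysed in RIPA buffer with 1 mM PMSF. Protein (20 μg) was resolved on 8-12% SDS-PAGE and transferred to PVDF. Membranes were blocked in 5% milk and probed with primary antibodies overnight at 4 °C, then with anti-rabbit secondary. Bands were quantified by densitometry. Mean ± SD, ≥3 experiments.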

[2] = system: NCI-H1299; experiment: Antiproliferative activity against human H1299 cells assessed as reduction in cell proliferation incubated for 48 hrs by MTT assay; type: functional, cell-based; conditions: NCI-H1299, 48 h
How it was run: (§2)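 Log-phase cells were plated at 5 × 10^3/well in RPMI-1640 with 10% FBS and cultured 24 h. Compounds were added at graded concentrations (DMSO <0.1%) for 48 h. MTT (5 mg/mL) was added for about 4 h, formazan was dissolved in DMSO and A490 was read. IC50 was calculated from ≥3 independent experiments and reported as mean ± SD. Chrysin served as positive control.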

[3] = system: A549; experiment: Induction of apoptosis in human A549 cells assessed as upregulation of p53 protein expression incubated for 24 hrs by Western blot analysis; type: functional, cell-based; how it was run: as §1
[4] = system: A549; experiment: Induction of apoptosis in human A549 cells assessed as morphological changes by measuring rounded cells with weak adhesion incubated for 24 hrs; type: functional, cell-based
How it was run: (§3)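 A549 cells were plated at 3 × 10^5/well and cultured 12 h, then exposed to various concentrations for 24 h. Morphology was observed by microscopy. AO-EB stain (1 mg/mL each, in PBS) was applied for 10 min at room temperature in the dark. Harvested cells were stained with PI for 15 min at room temperature in the dark, then washed. Both stains were examined by fluorescence microscopy.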

[5] = system: K562; experiment: Antiproliferative activity against human K562 cells assessed as reduction in cell proliferation incubated for 48 hrs by MTT assay; type: functional, cell-based; conditions: K562, 48 h; how it was run: as §2
[6] = system: A549; experiment: Induction of apoptosis in human A549 cells assessed as viable cells at 5 uM incubated for 24 hrs by annexin V FITC and PI staining based flow cytometry (reference value: 95.7%); type: functional; conditions: A549, 24 h, read-out: Activity
[7] = system: A549; experiment: Induction of apoptosis in human A549 cells assessed as increase in caspase 8 activity incubated for 24 hrs by colorimetry; type: functional, cell-based
How it was run: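 A549 cells were plated at 3 × 10^5/well and cultured 12 h, then treated with various concentrations for 24 h. Cells were lysed on ice for 60 min. Lysate containing 200 μg protein was incubated with caspase-3, -8 or -9 colorimetric substrate at 37 °C for 4 h in the dark, and A405 was read. Activation = (treated − blank)/(control − blank). Mean ± SD, ≥3 experiments.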

[8] = system: A549; experiment: Induction of apoptosis in human A549 cells assessed as upregulation of p53 protein expression at 10 uM by Western blot analysis; type: functional, cell-based; conditions: TDE = time-dependent effect
How it was run: as §1, with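 “exposed to 10 μM” for “treated with various concentrations”, “different times” for “24 h”, “separated” for “resolved”, “incubated” for “probed”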

[9] = system: A549; experiment: Induction of apoptosis in human A549 cells assessed as increase in DNA ladder formation incubated for 24 hrs by agarose gel electrophoresis method; type: functional, cell-based
How it was run: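 A549 cells were treated with various concentrations for 24 h. Genomic DNA was isolated by lysis, RNase A and proteinase K digestion, then ethanol precipitation. DNA was run on a 2% agarose gel to visualize ladder formation.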

[10] = system: A549; experiment: Induction of apoptosis in human A549 cells assessed as upregulation of p21 protein expression at 10 uM by Western blot analysis; type: functional, cell-based; conditions: TDE = time-dependent effect
How it was run: as §1, with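 “exposed to 10 μM” for “treated with various concentrations”, “different times” for “24 h”, “separated” for “resolved”, “incubated” for “probed”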

[11] = system: A549; experiment: Induction of apoptosis in human A549 cells assessed as early apoptotic cells at 50 uM incubated for 24 hrs by annexin V FITC and PI staining based flow cytometry (reference value: 0.53%); type: functional
[12] = system: A549; experiment: Induction of apoptosis in human A549 cells assessed as chromatin shrinkage and apoptotic body formation at higher concentrations incubated for 24 hrs by AO-EB staining based fluorescence microscopy; type: functional, cell-based; how it was run: as §3
[13] = system: A549; experiment: Induction of apoptosis in human A549 cells assessed as downregulation of MDM2 protein expression at 10 uM by Western blot analysis; type: functional, cell-based; conditions: TDE = time-dependent effect
How it was run: as §1, with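 “exposed to 10 μM” for “treated with various concentrations”, “different times” for “24 h”, “separated” for “resolved”, “incubated” for “probed”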

[14] = system: A549; experiment: Induction of apoptosis in human A549 cells assessed as downregulation of Bcl2 protein expression incubated for 24 hrs by Western blot analysis; type: functional, cell-based; how it was run: as §1
[15] = system: A549; experiment: Induction of apoptosis in human A549 cells assessed as necrotic cells at 5 uM incubated for 24 hrs by annexin V FITC and PI staining based flow cytometry (reference value: 2.43%); type: functional
[16] = system: A549; experiment: Induction of apoptosis in human A549 cells assessed as necrotic cells at 50 uM incubated for 24 hrs by annexin V FITC and PI staining based flow cytometry (reference value: 2.43%); type: functional
[17] = system: A549; experiment: Antimigratory activity in human A549 cells assessed as reduction in cell invasion incubated for 36 hrs by matrigel transwell migration assay; type: functional, cell-based
How it was run: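 Cells were suspended at 1 × 10^4/mL in RPMI-1640 with 1% FBS and seeded in the upper chamber. For the invasion assay the upper chamber was coated with Matrigel. The lower chamber held medium with 10% FBS. Compound was given at various concentrations for 36 h. Membranes were methanol-fixed and stained with 0.1% crystal violet. Cells on the lower side were counted relative to control (100%). Mean ± SD, ≥3 experiments.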

[18] = system: A549; experiment: Induction of apoptosis in human A549 cells assessed as early apoptotic cells at 5 uM incubated for 24 hrs by annexin V FITC and PI staining based flow cytometry (reference value: 0.53%); type: functional
[19] = system: A549; experiment: Induction of apoptosis in human A549 cells assessed as upregulation of p21 protein expression incubated for 24 hrs by Western blot analysis; type: functional, cell-based; how it was run: as §1
[20] = system: A549; experiment: Induction of apoptosis in human A549 cells assessed as upregulation of Cyt c protein expression incubated for 24 hrs by Western blot analysis; type: functional, cell-based; how it was run: as §1
[21] = system: A549; experiment: Induction of apoptosis in human A549 cells assessed as viable cells at 50 uM incubated for 24 hrs by annexin V FITC and PI staining based flow cytometry (reference value: 95.7%); type: functional; conditions: A549, 24 h, read-out: Activity
[22] = system: A549; experiment: Induction of apoptosis in human A549 cells assessed as compromised cell membrane boundaries at 5 to 20 uM incubated for 24 hrs by PI staining based fluorescence microscopy; type: functional; how it was run: as §3
[23] = system: A549; experiment: Induction of apoptosis in human A549 cells assessed as upregulation of Bax protein expression at 10 uM by Western blot analysis; type: functional, cell-based; conditions: TDE = time-dependent effect
How it was run: as §1, with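 “exposed to 10 μM” for “treated with various concentrations”, “different times” for “24 h”, “separated” for “resolved”, “incubated” for “probed”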

[24] = system: A549; experiment: Induction of apoptosis in human A549 cells assessed as late apoptotic cells at 50 uM incubated for 24 hrs by annexin V FITC and PI staining based flow cytometry (reference value: 1.32%); type: functional
[25] = system: A549; experiment: Inhibition of colony formation in human A549 cells culture in 0.3% RPMI-1640 medium agar assessed as decrease in size and number of colonies formed incubated for 20 days by NBT staining based assay; type: functional, cell-based
How it was run: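 A549 cells at 1 × 10^5 cells/mL were treated with various concentrations in 0.3% medium-agar layered over 0.6% medium-agar. Cultures were kept at 37 °C and 5% CO2. Methods give 14 days; the figure legend gives 20 days. Colonies were stained with 1.5 mg/mL NBT and counted as a percentage of control. Mean ± SD, ≥3 experiments.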

CN1C(=O)C2(C(C#N)=C(N)Oc3cc4oc(-c5ccccc5)cc(=O)c4c(O)c32)c2cc(Br)ccc21 (stereo not given)
inhibition [1]: Dose-dependent effect | IC50 [2]: 7.61 µM | Activity [3]: Dose-dependent effect | Activity [4]: Dose-dependent effect | IC50 [5]: 4.1 µM | viability at 5 µM [6]: 85% | Activity [7]: Dose-dependent effect | Activity [8]: Tde | Activity [9]: Dose-dependent effect | Activity [10]: Tde | Activity [11]: 9.33% | Activity [12]: Active | inhibition [13]: Tde | inhibition [14]: Dose-dependent effect | Activity [15]: 0.732% | Activity [16]: 6.11% | inhibition [17]: Dose-dependent effect | Activity [18]: 6.53% | Activity [19]: Dose-dependent effect | Activity [20]: Dose-dependent effect | viability at 50 µM [21]: 59.8% | Activity [22]: Active | Activity [23]: Tde | Activity [24]: 24.8% | inhibition [25]: Dose-dependent effect
